Active and inactive are the calls of the source. The rule behind the calls is not given here.

The subject of assay [1] is IGROV-1. The experiment in a line: Anticancer activity against human IGROV-1 cells assessed as cell growth inhibition at 10 uM measured after 48 hrs by SRB assay relative to control. The format is functional. The note with it: read-out: GI. In outline: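 NCI 60-cell-line screen. Cells in RPMI with 5% FBS were plated at 5,000–40,000 cells/well by doubling time and preincubated 24 h at 37 °C. Compound was added at a single 10 µM for 48 h, then cells were fixed with cold TCA (10% final) and stained with 0.4% SRB. Absorbance at 515 nm gave percent growth versus untreated control and time-zero cells.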
Background: The SRB assay estimates cell density from bound dye.

Assay [2] can be described thus: Drug metabolism in pH 7.4 phosphate buffer assessed as nitric oxide release at 100 uM measured after 48 hrs by Griess reagent based colorimetric method. In outline: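 Compound at 100 µM was held at room temperature in pH 7.4 phosphate buffer with 5 mM DTT and 2% DMSO for 2 or 48 h. Griess reagent was added, and after 30 min absorbance was read at 548 nm. NO release (mol NO/mol compound) was derived from a sodium nitrite calibration curve.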

For assay [3], the target named is T1, Signal transducer and activator of transcription 3 (Homo sapiens, UniProt P40763). Description: Displacement of FAM-labeled 5-GpYLPQTV-NH2 from recombinant GST-tagged STAT3 (unknown origin) preincubated for 30 mins followed by FAM-labeled 5-GpYLPQTV-NH2 addition and measured after 30 mins by fluorescence assay. The note with it: for inhibition: time 60.0 min. The gist of the method: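 GST-STAT3 (2 µM) was bound to GST beads for 1 h at 4 °C in PBS with 0.1% β-mercaptoethanol, then washed. Bead slurry was incubated with compound dilutions (2.25% DMSO, duplicate) and FAM-GpYLPQTV-NH2 peptide. Resin was washed by vacuum filtration and fluorescence read at ex 485/em 535 nm. % displacement was set against the no-compound signal; two independent experiments.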
T1 sequence (P40763 whole entry): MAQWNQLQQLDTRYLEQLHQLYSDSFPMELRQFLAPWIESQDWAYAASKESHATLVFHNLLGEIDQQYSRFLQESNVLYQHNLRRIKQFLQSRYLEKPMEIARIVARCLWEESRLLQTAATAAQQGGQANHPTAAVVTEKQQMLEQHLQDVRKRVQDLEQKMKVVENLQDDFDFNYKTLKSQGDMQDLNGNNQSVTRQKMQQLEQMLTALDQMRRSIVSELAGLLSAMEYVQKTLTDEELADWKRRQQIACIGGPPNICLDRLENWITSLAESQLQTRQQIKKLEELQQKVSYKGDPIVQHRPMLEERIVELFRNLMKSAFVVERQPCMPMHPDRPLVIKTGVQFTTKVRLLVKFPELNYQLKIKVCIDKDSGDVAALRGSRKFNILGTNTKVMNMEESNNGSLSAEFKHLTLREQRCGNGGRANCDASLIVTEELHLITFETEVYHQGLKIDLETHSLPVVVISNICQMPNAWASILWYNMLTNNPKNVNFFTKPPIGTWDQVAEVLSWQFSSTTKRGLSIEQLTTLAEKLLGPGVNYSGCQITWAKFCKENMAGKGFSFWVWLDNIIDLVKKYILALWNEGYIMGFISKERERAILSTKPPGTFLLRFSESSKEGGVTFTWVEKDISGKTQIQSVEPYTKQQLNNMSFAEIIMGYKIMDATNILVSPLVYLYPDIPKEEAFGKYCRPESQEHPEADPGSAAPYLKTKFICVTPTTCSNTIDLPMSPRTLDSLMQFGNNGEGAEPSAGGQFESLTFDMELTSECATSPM

The target of assay [4] is Tyrosine-protein kinase JAK2 (Homo sapiens) (UniProt O60674). Description: Inhibition of JAK2 phosphorylation in human A-375 cells at 5 to 50 uM after 12 hrs by Western blotting analysis. In kind it is cell-based. The note with it: dose 5-50 µM. The gist of the method:
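A375 cells were treated with 0, 5, 10 or 25 µM overnight (methods state 12 h) in RPMI-1640 with Glutamax. Lysates (60 µg protein) were run on 10% SDS-PAGE and immunoblotted for phospho-JAK2 or phospho-ERK1/2, with actin and/or vinculin as loading controls; performed twice.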
In general terms: In western blotting, separated proteins are transferred to a membrane and probed.

Assay [5] concerns the target Signal transducer and activator of transcription 6 (Homo sapiens) (UniProt P42226). The experiment in a line: Inhibition of STAT6 phosphorylation at Y641 residues in human A-375 cells at 50 uM after 20 hrs by Western blotting analysis. The format is cell-based. In outline:
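A375 cells exposed to a dose range of inhibitor for 20 h (overnight), up to 50 µM; lysates immunoblotted for phospho-STAT1 Y701, phospho-STAT5 Y694 and phospho-STAT6 Y641, with actin and/or vinculin as loading controls.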

In assay [6] the target is T1, Signal transducer and activator of transcription 3. Description: Inhibition of IRDY 700 oligonucleotide binding to STAT3 in human A-375 cell nuclear extract measured after overnight incubation by electrophoretic mobility shift assay. Conditions: dose 10-25 µM. In outline: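 A375 cells were treated overnight with inhibitor doses or DMSO in full RPMI. Nuclear extracts were prepared by low-salt lysis followed by high-salt extraction, with protease and phosphatase inhibitors. EMSA used 5 µg extract per reaction with IRDye 700 STAT3 consensus oligo; competitor and mutant oligos served as controls, and a STAT3-immunoprecipitated extract was included.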
Background: Mobility shift assays separate free from complexed probe on a gel.

A short description of assay [7]: Antiproliferative activity against human SB-590885-sensitive 451Lu cells assessed as reduction in cell viability measured after 48 hrs by MTS assay. In kind it is functional. In outline: (§1)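 Melanoma lines were grown in RPMI-1640 with Glutamax at 37 °C and 5% CO2. The resistant 451 Lu-R and MEL 1617-R sublines were maintained with 1 µM PLX4720. Cells were incubated with vehicle or inhibitor over a dose range, and viability was read by MTS assay in triplicate.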

Assay [8] deals with A-375. Description: Cell cycle arrest in human A-375 cells assessed as increase in accumulation at G1-phase measured after 24 hrs by […]. The note with it: dose 10-25 µM. The format is functional, cell-based.
For assay [9], the system named is A-375. Description: Cell cycle arrest in human A-375 cells assessed as accumulation at S-phase at 25 uM measured after 24 hrs by […] (reference value: 33.6 to 33.7%). The format is functional.
In assay [10] the test system is A-375. The experiment in a line: Up regulation of p27kip1 expression in human A-375 cells measured after 24 hrs by Western blot analysis. The note with it: dose 5-50 µM. The format is functional, cell-based. The gist of the method:
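A375 cells treated overnight (same as cell-cycle treatment, 24 h) with different doses, then lysed and immunoblotted for p27kip1, PAX3 and Cyclin D1.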

The subject of assay [11] is A-375. Description: Down regulation of cyclin D1 expression in human A-375 cells measured after 24 hrs by Western blot analysis. The format is functional, cell-based. The note with it: dose 5-50 µM. In outline:
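A375 cells were treated for one night with a dose range of inhibitor, lysed, and Cyclin D1 was detected by western blot.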

Assay [12] concerns the target T1, Signal transducer and activator of transcription 3. The experiment in a line: Inhibition of STAT3 phosphorylation at S727 residue in human SB-590885-sensitive 451Lu cells measured after 12 hrs by Western blot analysis. Conditions: dose 10-25 µM. The gist of the method: (§2)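 451 Lu and MEL 1617 pairs, sensitive and resistant; resistant lines maintained in RPMI with 1 µM PLX4720. Treated with 10 and 25 µM for 12 h versus DMSO. Lysates (60 µg protein, 10% SDS-PAGE) immunoblotted for Ser727- and Tyr705-phospho-STAT3, total STAT3, total PAX3, with actin.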

Assay [13] shares this target. Description: Inhibition of STAT3 phosphorylation at Y705 residue in human SB-590885-sensitive MEL1617 cells at 10 to 25 uM measured after 12 hrs by Western blot analysis. The format is cell-based. The note with it: dose 10-25 µM. In outline:
as §2

Assay [14] has the same target. Description: Inhibition of STAT3 phosphorylation at S727 residue in human SB-590885-sensitive MEL1617 cells at 10 to 25 uM measured after 12 hrs by Western blot analysis. In kind it is cell-based. The note with it: dose 10-25 µM. In outline:
as §2

Assay [15] has the same target. The experiment in a line: Inhibition of STAT3 in human SB-590885-sensitive MEL1617 cells assessed as reduction in PAX3 expression at 10 to 25 uM measured after 12 hrs by Western blot analysis. In kind it is cell-based. Conditions: dose 10-25 µM. The gist of the method: as §2
The target is the same in assay [16]. Description: Inhibition of STAT3 in human SB-590885-resistant MEL1617 cells assessed as reduction in PAX3 expression at 10 to 25 uM measured after 12 hrs by Western blot analysis. In kind it is cell-based. The note with it: dose 10-25 µM. The gist of the method: as §2
Assay [17] has the same target. Description: Inhibition of STAT3 in human SB-590885-sensitive MEL1617 cells assessed as reduction in STAT3 transcriptional activity measured after 12 hrs by Dual-luciferase reporter gene assay. The format is cell-based. In outline:
(§3)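 Cells co-transfected with inducible STAT3-responsive firefly luciferase and constitutive Renilla luciferase constructs (40:1) using Lipofectamine 3000. After 48 h, dose series in DMSO vehicle applied for 12 h, followed by dual-luciferase readout. Firefly signal normalized to Renilla and compared with untreated cells. Run in triplicate; IC50 taken from dose–response curves.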

Assay [18] shares this target. The experiment in a line: Inhibition of STAT3 in human SB-590885-resistant MEL1617 cells assessed as reduction in STAT3 transcriptional activity measured after 12 hrs by Dual-luciferase reporter gene assay. The format is cell-based. The gist of the method:
as §3

The nature of assay [19]: Antiproliferative activity against human SB-590885-resistant 451Lu cells assessed as reduction in cell viability measured after 48 hrs by MTS assay. The note with it: Homo sapiens, 451Lu, 48 h; read-out: IC50. The format is functional. In outline: as §1
A short description of assay [20]: Antiproliferative activity against human SB-590885-resistant MEL1617 cells assessed as reduction in cell viability measured after 48 hrs by MTS assay. In kind it is functional, cell-based. The note with it: Homo sapiens, MEL1617, 48 h; read-out: IC50. The gist of the method:
as §1

Chain of Signal transducer and activator of transcription 6 (Homo sapiens) (P42226 whole entry): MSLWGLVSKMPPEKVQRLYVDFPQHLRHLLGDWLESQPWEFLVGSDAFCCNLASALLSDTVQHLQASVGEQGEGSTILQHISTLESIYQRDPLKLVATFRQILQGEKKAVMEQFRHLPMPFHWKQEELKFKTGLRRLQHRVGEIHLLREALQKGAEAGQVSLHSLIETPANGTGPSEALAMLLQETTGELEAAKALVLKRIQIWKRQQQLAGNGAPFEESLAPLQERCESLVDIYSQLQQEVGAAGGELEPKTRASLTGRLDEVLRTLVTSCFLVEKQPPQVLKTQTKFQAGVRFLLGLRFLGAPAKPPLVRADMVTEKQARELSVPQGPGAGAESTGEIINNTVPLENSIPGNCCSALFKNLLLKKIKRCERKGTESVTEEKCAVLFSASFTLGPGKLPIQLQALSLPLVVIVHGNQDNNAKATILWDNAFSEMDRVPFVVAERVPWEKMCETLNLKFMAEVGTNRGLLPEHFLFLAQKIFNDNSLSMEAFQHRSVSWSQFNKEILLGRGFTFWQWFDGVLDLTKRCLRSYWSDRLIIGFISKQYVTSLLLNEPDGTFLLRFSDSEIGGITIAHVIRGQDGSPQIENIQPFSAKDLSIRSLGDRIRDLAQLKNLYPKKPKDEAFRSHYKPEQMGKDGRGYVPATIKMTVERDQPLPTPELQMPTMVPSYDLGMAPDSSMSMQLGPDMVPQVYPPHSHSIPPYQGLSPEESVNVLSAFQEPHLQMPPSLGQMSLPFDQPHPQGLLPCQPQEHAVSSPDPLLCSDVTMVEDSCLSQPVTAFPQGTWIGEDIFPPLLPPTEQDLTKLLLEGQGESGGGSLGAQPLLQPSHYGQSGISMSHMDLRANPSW
Chain of Tyrosine-protein kinase JAK2 (Homo sapiens) (O60674 whole entry): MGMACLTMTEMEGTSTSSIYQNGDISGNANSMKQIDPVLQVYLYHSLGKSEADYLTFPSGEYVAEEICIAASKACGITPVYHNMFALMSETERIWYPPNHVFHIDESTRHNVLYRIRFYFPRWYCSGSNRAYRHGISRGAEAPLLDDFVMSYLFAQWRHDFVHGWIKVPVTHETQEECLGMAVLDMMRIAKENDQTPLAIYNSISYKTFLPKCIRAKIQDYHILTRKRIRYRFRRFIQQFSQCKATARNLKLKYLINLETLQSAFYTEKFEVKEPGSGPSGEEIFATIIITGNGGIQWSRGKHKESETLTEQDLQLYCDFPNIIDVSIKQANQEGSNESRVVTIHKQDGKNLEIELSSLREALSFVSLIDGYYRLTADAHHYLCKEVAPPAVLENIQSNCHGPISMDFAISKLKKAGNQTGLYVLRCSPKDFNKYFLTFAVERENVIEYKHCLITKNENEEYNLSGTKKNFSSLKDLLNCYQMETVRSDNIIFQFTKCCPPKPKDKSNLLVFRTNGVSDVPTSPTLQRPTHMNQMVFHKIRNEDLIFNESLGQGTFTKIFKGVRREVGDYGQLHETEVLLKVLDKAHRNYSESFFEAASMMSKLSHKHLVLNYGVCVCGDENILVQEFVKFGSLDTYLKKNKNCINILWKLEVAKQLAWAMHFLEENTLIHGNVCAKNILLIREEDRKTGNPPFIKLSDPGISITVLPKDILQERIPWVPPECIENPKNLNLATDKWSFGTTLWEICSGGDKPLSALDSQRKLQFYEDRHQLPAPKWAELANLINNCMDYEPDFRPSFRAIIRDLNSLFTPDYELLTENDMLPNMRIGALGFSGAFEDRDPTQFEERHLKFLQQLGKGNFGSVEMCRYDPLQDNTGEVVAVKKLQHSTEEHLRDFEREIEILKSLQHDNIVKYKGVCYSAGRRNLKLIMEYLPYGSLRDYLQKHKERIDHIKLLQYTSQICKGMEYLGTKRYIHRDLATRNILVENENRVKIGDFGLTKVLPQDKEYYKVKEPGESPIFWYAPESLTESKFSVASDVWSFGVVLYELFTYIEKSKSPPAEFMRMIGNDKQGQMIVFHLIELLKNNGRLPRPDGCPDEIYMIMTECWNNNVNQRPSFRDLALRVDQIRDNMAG

As to `C=CCn1c(SCC(=O)Nc2ccc(/C(C)=N\O)cc2)nnc1-c1cc(-c2ccc(Cl)cc2)nc2ccccc12`, the inhibition of growth at 10 µM in [1] came to 100%. Besides, the Drug metabolism in assay [2] was found to be 30%. Moreover, the IC50 in assay [3] came to 0.25 µM; in assay [7], 11.3 µM; in assay [17], 21.4 µM; in assay [18], 15.6 µM; in [19], 47 µM; in [20] it was 54.1 µM. For the same compound, the inhibition entry in assay [3], in assay [6] and in assay [12] was “Dose-dependent effect” in each case. Also, the inhibition entry in assay [4] and in assay [5] was “inactive” in each case. The Activity entry is “Dose-dependent effect” in [8], 21.4% in assay [9], “Dose-dependent effect” in assay [10] and “Dose-dependent effect” in assay [11]. Also, the inhibition result in assay [13], in [14], in assay [15] and in assay [16] was “Active” in each case.
As for `C=CCn1c(SCC(=O)Nc2ccc(/C(C)=N\O)cc2)nnc1-c1cc(-c2ccccc2)nc2ccccc12`, the inhibition of growth at 10 µM in assay [1] was found to be 76%. Besides, the Drug metabolism in [2] was determined as 30%. Besides, the IC50 in [3] was determined as 0.32 µM; in assay [7] it was 1.77 µM; in [17] it was 10.3 µM; in assay [18] it was 9.9 µM; in assay [19], 7.8 µM; in assay [20], 10.8 µM. Moreover, the inhibition entry in [3], in assay [6] and in [12] was “Dose-dependent effect” throughout. For the same compound, the inhibition entry in [4] and in [5] was “inactive” in each case. Further, the Activity result in assay [8] was “Dose-dependent effect”; in assay [9], 12.3%; in assay [10], “Dose-dependent effect”; in [11], “Dose-dependent effect”. Also, the inhibition result in [13], in [14], in [15] and in [16] was “Active” each time.

One may read the IC50 as the point on the concentration scale where inhibition reaches its midpoint.
